# Measured values from ChEMBL document CHEMBL4689842, “EUbOPEN Chemogenomics Library wave 1” (2021).
# System: Fibroblast
# Test: Multiplex assay against human fibroblast
# Type: toxicity, cell-based
# Summary of the method: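 Phenotypes for tubulin, mitochondrial mass and membrane permeability are expressed as per cents of healthy-nucleus cells. Cells were stained live at seeding with Hoechst33342, BioTracker Green Microtubule Cytoskeleton Dye, MitoTracker Red and Annexin V Alexa Fluor 680, then imaged after compound addition on a CQ1 microscope at 37°C and 5% CO2. Machine-learning gating in CellPathfinder separated Hoechst high-intensity objects from normal cells, divided normal cells by nuclear state (healthy, pyknosed, fragmented) and divided pyknosed cells into mitotic or apoptotic.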
# [1] = 12 h, 1 µM, compound concentration 1 uM, replicate 1
# [2] = 12 h, 1 µM, compound concentration 1 uM, replicate 2
# [3] = 12 h, 10 µM, compound concentration 10 uM, replicate 1
# [4] = 12 h, 10 µM, compound concentration 10 uM, replicate 2
# [5] = 24 h, 1 µM, compound concentration 1 uM, replicate 1
# [6] = 24 h, 1 µM, compound concentration 1 uM, replicate 2
# [7] = 24 h, 10 µM, compound concentration 10 uM, replicate 1
# [8] = 24 h, 10 µM, compound concentration 10 uM, replicate 2
# [9] = 48 h, 1 µM, compound concentration 1 uM, replicate 1
# [10] = 48 h, 1 µM, compound concentration 1 uM, replicate 2
# [11] = 48 h, 10 µM, compound concentration 10 uM, replicate 1
# [12] = 48 h, 10 µM, compound concentration 10 uM, replicate 2
smiles,measurement,setting,value
Cc1ccc(C)c(Oc2ccncc2C(=O)N2CCN(C3CC3)c3ccccc32)c1,Population Apoptotic (%),[1],75%
same,Population Fragmented Nuclei (%),[1],20%
same,Population Healthy Nuclei (%),[1],58%
same,Population Hoechst High Intensity Objects (%),[1],13%
same,Population Normal (%),[1],86%
same,Total Cell Count,[1],90
same,Population Apoptotic (%),[2],66%
same,Population Healthy Nuclei (%),[2],75%
same,Population Hoechst High Intensity Objects (%),[2],10%
same,Population Normal (%),[2],89%
same,Total Cell Count,[2],73
same,Population Apoptotic (%),[3],59%
same,Population Fragmented Nuclei (%),[3],27%
same,Population Healthy Nuclei (%),[3],43%
same,Population Hoechst High Intensity Objects (%),[3],10%
same,Population Normal (%),[3],89%
same,Total Cell Count,[3],178
same,Population Apoptotic (%),[4],33%
same,Population Fragmented Nuclei (%),[4],6%
same,Population Healthy Nuclei (%),[4],72%
same,Population Hoechst High Intensity Objects (%),[4],3%
same,Population Normal (%),[4],96%
same,Total Cell Count,[4],59
same,Population Apoptotic (%),[5],52%
same,Population Fragmented Nuclei (%),[5],19%
same,Population Healthy Nuclei (%),[5],56%
same,Population Hoechst High Intensity Objects (%),[5],19%
same,Population Normal (%),[5],80%
same,Total Cell Count,[5],88
same,Population Apoptotic (%),[6],42%
same,Population Fragmented Nuclei (%),[6],27%
same,Population Healthy Nuclei (%),[6],60%
same,Population Hoechst High Intensity Objects (%),[6],6%
same,Population Normal (%),[6],93%
same,Total Cell Count,[6],71
same,Population Apoptotic (%),[7],55%
same,Population Fragmented Nuclei (%),[7],26%
same,Population Healthy Nuclei (%),[7],51%
same,Population Hoechst High Intensity Objects (%),[7],6%
same,Population Normal (%),[7],93%
same,Total Cell Count,[7],189
same,Population Apoptotic (%),[8],53%
same,Population Healthy Nuclei (%),[8],66%
same,Population Hoechst High Intensity Objects (%),[8],7%
same,Population Normal (%),[8],92%
same,Total Cell Count,[8],65
same,Population Apoptotic (%),[9],80%
same,Population Fragmented Nuclei (%),[9],23%
same,Population Healthy Nuclei (%),[9],57%
same,Population Hoechst High Intensity Objects (%),[9],11%
same,Population Normal (%),[9],88%
same,Total Cell Count,[9],87
same,Population Apoptotic (%),[10],50%
same,Population Fragmented Nuclei (%),[10],24%
same,Population Healthy Nuclei (%),[10],72%
same,Population Normal (%),[10],84%
same,Total Cell Count,[10],91
same,Population Apoptotic (%),[11],66%
same,Population Fragmented Nuclei (%),[11],40%
same,Population Healthy Nuclei (%),[11],52%
same,Population Hoechst High Intensity Objects (%),[11],9%
same,Population Normal (%),[11],91%
same,Total Cell Count,[11],211
same,Population Apoptotic (%),[12],25%
same,Population Fragmented Nuclei (%),[12],42%
same,Population Healthy Nuclei (%),[12],54%
same,Population Hoechst High Intensity Objects (%),[12],7%
same,Population Normal (%),[12],92%
same,Total Cell Count,[12],159
CC(C)NC(=O)N1CC[C@H](NC2=Nc3cc(F)ccc3N(CC(F)F)c3ccc(Cl)cc32)C1,Population Apoptotic (%),[1],68%
same,Population Fragmented Nuclei (%),[1],27%
same,Population Healthy Nuclei (%),[1],30%
same,Population Hoechst High Intensity Objects (%),[1],12%
same,Population Membrane Permeable-Phenotype (%),[1],4%
same,Population Mitochondria Different-Phenotype (%),[1],4%
same,Population Mitotic Cells (%),[1],31%
same,Population Normal (%),[1],87%
same,Population Pyknosed Nuclei (%),[1],42%
same,Population Tubulin-Different-Phenotype (%),[1],14%
same,Total Cell Count,[1],79
same,Population Apoptotic (%),[2],33%
same,Population Fragmented Nuclei (%),[2],5%
same,Population Healthy Nuclei (%),[2],89%
same,Population Hoechst High Intensity Objects (%),[2],9%
same,Population Mitochondria Different-Phenotype (%),[2],18%
same,Population Mitotic Cells (%),[2],66%
same,Population Normal (%),[2],90%
same,Population Pyknosed Nuclei (%),[2],5%
same,Total Cell Count,[2],293
same,Population Apoptotic (%),[3],70%
same,Population Fragmented Nuclei (%),[3],29%
same,Population Healthy Nuclei (%),[3],40%
same,Population Hoechst High Intensity Objects (%),[3],13%
same,Population Membrane Permeable-Phenotype (%),[3],8%
same,Population Mitochondria Different-Phenotype (%),[3],21%
same,Population Mitotic Cells (%),[3],29%
same,Population Normal (%),[3],86%
same,Population Pyknosed Nuclei (%),[3],29%
same,Population Tubulin-Different-Phenotype (%),[3],89%
same,Total Cell Count,[3],160
same,Population Apoptotic (%),[4],0%
same,Population Fragmented Nuclei (%),[4],6%
same,Population Healthy Nuclei (%),[4],81%
same,Population Membrane Permeable-Phenotype (%),[4],13%
same,Population Mitochondria Different-Phenotype (%),[4],63%
same,Population Mitotic Cells (%),[4],100%
same,Population Pyknosed Nuclei (%),[4],11%
same,Population Tubulin-Different-Phenotype (%),[4],58%
same,Total Cell Count,[4],62
same,Population Apoptotic (%),[5],62%
same,Population Fragmented Nuclei (%),[5],21%
same,Population Healthy Nuclei (%),[5],40%
same,Population Hoechst High Intensity Objects (%),[5],9%
same,Population Membrane Permeable-Phenotype (%),[5],25%
same,Population Mitochondria Different-Phenotype (%),[5],6%
same,Population Mitotic Cells (%),[5],37%
same,Population Normal (%),[5],90%
same,Population Pyknosed Nuclei (%),[5],38%
same,Population Tubulin-Different-Phenotype (%),[5],22%
same,Total Cell Count,[5],84
same,Population Apoptotic (%),[6],50%
same,Population Fragmented Nuclei (%),[6],5%
same,Population Healthy Nuclei (%),[6],88%
same,Population Hoechst High Intensity Objects (%),[6],6%
same,Population Membrane Permeable-Phenotype (%),[6],6%
same,Population Mitochondria Different-Phenotype (%),[6],19%
same,Population Mitotic Cells (%),[6],50%
same,Population Normal (%),[6],93%
same,Population Pyknosed Nuclei (%),[6],5%
same,Population Tubulin-Different-Phenotype (%),[6],9%
same,Total Cell Count,[6],281
same,Population Apoptotic (%),[7],64%
same,Population Fragmented Nuclei (%),[7],32%
same,Population Healthy Nuclei (%),[7],45%
same,Population Hoechst High Intensity Objects (%),[7],13%
same,Population Membrane Permeable-Phenotype (%),[7],10%
same,Population Mitochondria Different-Phenotype (%),[7],46%
same,Population Mitotic Cells (%),[7],35%
same,Population Normal (%),[7],86%
same,Population Pyknosed Nuclei (%),[7],21%
same,Population Tubulin-Different-Phenotype (%),[7],92%
same,Total Cell Count,[7],163
same,Population Apoptotic (%),[8],83%
same,Population Fragmented Nuclei (%),[8],13%
same,Population Healthy Nuclei (%),[8],73%
same,Population Hoechst High Intensity Objects (%),[8],10%
same,Population Membrane Permeable-Phenotype (%),[8],6%
same,Population Mitochondria Different-Phenotype (%),[8],57%
same,Population Mitotic Cells (%),[8],16%
same,Population Normal (%),[8],90%
same,Population Pyknosed Nuclei (%),[8],13%
same,Population Tubulin-Different-Phenotype (%),[8],51%
same,Total Cell Count,[8],75
same,Population Apoptotic (%),[9],52%
same,Population Fragmented Nuclei (%),[9],17%
same,Population Healthy Nuclei (%),[9],58%
same,Population Hoechst High Intensity Objects (%),[9],12%
same,Population Membrane Permeable-Phenotype (%),[9],23%
same,Population Mitochondria Different-Phenotype (%),[9],2%
same,Population Mitotic Cells (%),[9],47%
same,Population Normal (%),[9],87%
same,Population Pyknosed Nuclei (%),[9],23%
same,Population Tubulin-Different-Phenotype (%),[9],20%
same,Total Cell Count,[9],83
same,Population Apoptotic (%),[10],33%
same,Population Fragmented Nuclei (%),[10],37%
same,Population Healthy Nuclei (%),[10],59%
same,Population Hoechst High Intensity Objects (%),[10],25%
same,Population Mitochondria Different-Phenotype (%),[10],3%
same,Population Mitotic Cells (%),[10],66%
same,Population Normal (%),[10],74%
same,Population Pyknosed Nuclei (%),[10],3%
same,Population Tubulin-Different-Phenotype (%),[10],33%
same,Total Cell Count,[10],126
same,Population Apoptotic (%),[11],62%
same,Population Fragmented Nuclei (%),[11],41%
same,Population Healthy Nuclei (%),[11],48%
same,Population Hoechst High Intensity Objects (%),[11],20%
same,Population Membrane Permeable-Phenotype (%),[11],15%
same,Population Mitochondria Different-Phenotype (%),[11],21%
same,Population Mitotic Cells (%),[11],37%
same,Population Normal (%),[11],80%
same,Population Pyknosed Nuclei (%),[11],10%
same,Population Tubulin-Different-Phenotype (%),[11],90%
same,Total Cell Count,[11],190
same,Population Apoptotic (%),[12],100%
same,Population Fragmented Nuclei (%),[12],24%
same,Population Healthy Nuclei (%),[12],74%
same,Population Hoechst High Intensity Objects (%),[12],7%
same,Population Membrane Permeable-Phenotype (%),[12],6%
same,Population Mitochondria Different-Phenotype (%),[12],1%
same,Population Mitotic Cells (%),[12],0%
same,Population Normal (%),[12],92%
same,Population Pyknosed Nuclei (%),[12],1%
same,Population Tubulin-Different-Phenotype (%),[12],56%
same,Total Cell Count,[12],88
